PLC-beta3 inh = human PLC-beta3 inhibitors, primary screen, biochemical, fluorescence. Purified PLC-beta3, fluorogenic substrate. inhibition, % at 12.2 µM. 0.18% of 370,000 active; in the data active = inhibition above about 11%;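 note: 0% = median of compound wells on plate and 100% = full blocker control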
PLCg1 inh = PLC-gamma1 enzyme inhibitors, primary screen, biochemical, fluorescence, purified enzyme | 1-phosphatidylinositol 4,5-bisphosphate phosphodiesterase gamma-1 (Homo sapiens), P19174 | fluorogenic substrate | inhibition, % at 12.2 µM | 0.84% of 370,000 active | AID 720700, 2013
sPLA2-III inh = human group III sPLA2 inhibitors, primary screen, biochemical, QFRET, BODIPY PC-A2 liposome substrate; QFRET BODIPY PC-A2 liposome hydrolysis, fluorescence; inhibition, % at 12.2 µM; 0.56% of 370,000 active;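 active = inhibition above mean plus 3 SD of compounds lying within the high and low control bounds, cut at about 19% in these data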;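 note: 0% = median of test compound wells and 100% = no enzyme DMSO wells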
ASAP1 GAP inh = inhibitors of human ASAP1 ArfGAP activity, primary screen, biochemical, fluorescence polarization; ASAP1-stimulated ARF1 GTP hydrolysis, GDP FP detection; inhibition, % at 16.5 µM; 0.19% of 360,000 active; AID 624377, 2012; in the data active = inhibition above about 25%;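 note: 0% = vehicle with enzyme and substrate and 100% = no enzyme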
Target sequence (Q9ULH1 325-724 limits assumed): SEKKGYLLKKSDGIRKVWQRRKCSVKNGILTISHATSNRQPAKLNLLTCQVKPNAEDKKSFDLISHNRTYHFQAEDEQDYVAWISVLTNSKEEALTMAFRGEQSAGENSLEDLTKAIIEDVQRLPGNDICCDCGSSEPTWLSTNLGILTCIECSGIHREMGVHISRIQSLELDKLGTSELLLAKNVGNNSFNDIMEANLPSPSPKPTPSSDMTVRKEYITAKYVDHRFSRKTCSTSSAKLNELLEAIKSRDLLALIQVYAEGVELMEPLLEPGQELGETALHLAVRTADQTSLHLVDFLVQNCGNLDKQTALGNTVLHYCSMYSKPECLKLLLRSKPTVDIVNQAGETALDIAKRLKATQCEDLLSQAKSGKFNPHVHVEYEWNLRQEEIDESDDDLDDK
ARFGAP1 inh = inhibitors of rat ARFGAP1 GAP activity, primary screen, biochemical, fluorescence polarization, GDP tracer | inhibition, % at 16.5 µM | 0.26% of 360,000 active | AID 651572, 2012 | Arfgap1-stimulated ARF1 GTP hydrolysis, GDP FP detection;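 active = inhibition above a per-plate limit, mean inhibition of low control wells plus 3 SD, cut at about 25% in these data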;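 note: 0% = DMSO wells with enzyme and 100% = wells lacking Arfgap1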
Target sequence (Q62848 1-136 limits assumed): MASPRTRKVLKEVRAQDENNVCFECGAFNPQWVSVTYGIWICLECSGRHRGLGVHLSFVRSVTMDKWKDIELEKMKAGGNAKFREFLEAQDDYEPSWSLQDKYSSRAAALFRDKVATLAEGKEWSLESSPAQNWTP
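System: truncated rat Arfgap1 GAP domain / Benchmarks: high control wells lacking Arfgap1, low control full reaction with DMSO / Times: compound-enzyme preincubation 20 min, reaction 120 min, detection 60 min, 25 °C / Repeats: one replicate per compound / Also added: human ARF1(Δ1-17)-GTP substrate / Measured by: Tracer-displacement fluorescence polarization with EDTA stop, 620/688 nm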
PLCgamma1 ctr = PLC-gamma1 enzyme inhibitors, counter-screen for PLC-beta3 inhibitor project, biochemical, fluorescence; shares compounds with PLCg1 inh; purified PLC-gamma1, fluorogenic substrate; inhibition, % at 12.3 µM; 3.1% of 3,300 active
PLCbeta3 conf = PLC-beta3 inhibitor confirmation, biochemical, fluorescence, purified enzyme; shares compounds with PLCg1 inh; fluorogenic substrate fluorescence; inhibition, % at 12.3 µM; 1% of 3,300 active; AID 743261, 2014; in the data active = inhibition above about 11%
* hit, by the source's call; i = inactive; x = not tested or not shown. Rows were chosen to be rich in hits. Some 1.9% of all compounds tested hit in one or more screens of this group. Cut-off read from the data, not from the text of the source, unless noted: active = inhibition above about 9.5%; inactive = the rest.

SMILES	PLC-beta3 inh	PLCg1 inh	sPLA2-III inh	ASAP1 GAP inh	ARFGAP1 inh	PLCgamma1 ctr	PLCbeta3 conf
CCOC(=O)C1(Cc2cccc(Cl)c2)CCCN(C(=O)c2cc(C)n(C)n2)C1 (stereo not given)	-3	10*	1	-1	3	-2	1
O=c1cc2c(=O)oc3cc(O)c(O)oc3c2c(O)c1O	-39	33*	2	-4	7	-279	-322
COC(=O)C1CN(Cc2cn(CCC3OCCO3)nn2)CCS(=O)(=O)N1Cc1ccc(Cl)cc1 (stereo not given)	0	2	-1	x	x	x	x
O=C(CCc1nnc(Cc2c[nH]c3ccccc23)o1)NC1CCCC1	4	12*	-7	-2	4	-5	-4
CCCCCCCOC(=O)C[N+](C)(C)CCOC1CC2CCC1(C)C2(C)C (stereo not given)	1	9.9*	-8	3	-2	-6	-11
CCN(CC)CCc1nc(-c2ccccc2)no1	9	11*	3	1	0	-2	2
O=C(Nc1ccc(Cl)cc1F)c1cc(S(=O)(=O)N2CCCCC2)ccc1F	-2	12*	18	-1	-2	-6	-5
COC(=O)[C@]12C[C@H](CC(=O)NCCCN3CCCC3=O)C(=O)N(Cc3ccco3)C1=C[C@H](C(C)C)O[C@@H]2C1CC1	0	-1	1	x	x	x	x
CN(CCOC(=O)c1cc2ccccc2o1)C1CN(Cc2cn(Cc3ccccc3C(F)(F)F)nn2)S(=O)(=O)C1 (stereo not given)	-4	0	1	x	x	x	x
COc1ccccc1CCCNC(=O)C1CCC(=O)N(CCCN2CCCC2=O)C1 (stereo not given)	-7	2	5	-7	3	x	x
CCC(C)(c1nnnn1-c1c(C)cccc1C)N(N=O)c1ccccc1Cl (stereo not given)	8	11*	-4	-5	-4	7	-1
CCCC[C@@H]1C(=O)N2N=Cc3cscc3[C@H]2N2N=Cc3cscc3[C@@H]12	-4	-1	0	x	x	x	x
CC1=NN(c2ccccc2)C(=O)/C1=C/c1cccs1	16*	25*	1	1	-15	1	-1
O=S(=O)(Nc1ccc2c(c1)CCC2)c1cccs1	-2	0	-14	1	-2	x	x
CCC1CCc2sc(C(=O)O)cc2C1 (stereo not given)	-3	1	5	1	-1	x	x
CSc1ncccc1C(=O)OCC(=O)N1CC2(C)CC1CC(C)(C)C2 (stereo not given)	2	-1	-3	11	-1	x	x
CC(C)CNc1cccc2c1S(=O)(=O)N(Cc1cn(Cc3ccc(C(F)(F)F)cc3)nn1)Cc1ccccc1O2	-27	-24	-10	x	x	x	x
O=C(Cn1nc(C(F)(F)F)c2c1CCCC2)N1CCOCC1	1	9.6*	8	-11	12	-9	-4
COc1cc(C2CC=C(C(=O)O)C(c3ccccc3F)N2S(=O)(=O)c2ccc(C)cc2)cc(OC)c1OC (stereo not given)	2	2	-3	x	x	x	x
CCCC[C@H]1C2CC(OC(=O)Nc3cc(C)cc(C)c3)C(C2)[C@H]2CCCCN21 (stereo not given in full)	1	1	0	x	x	x	x
COc1ccccc1CCn1cnc(-c2ccccc2F)c1CC(C)C	5	11*	11	-2	-22	-7	-5
COC(=O)[C@]12C[C@H](CC(=O)N3CCSCC3)C(=O)N(Cc3ccc4c(c3)OCO4)C1=C[C@H](C(C)C)O[C@@H]2C1CC1	4	-2	-3	x	x	x	x
CC(C)(C)c1cc(C(=O)CCN2CCOCC2)cc(C(C)(C)C)c1O	-2	13*	16	4	4	-6	-5
COc1ccc(OC)c(CN2C(=O)CSCCC2(C)c2nnnn2C2CCCC2)c1 (stereo not given)	2	-3	5	x	x	x	x
CCOC(=O)c1csc(NC(=O)C2CCCN(S(=O)(=O)c3cccs3)C2)n1 (stereo not given)	-1	0	2	x	x	x	x
SMILES	PLC-beta3 inh	PLCg1 inh	sPLA2-III inh	ASAP1 GAP inh	ARFGAP1 inh	PLCgamma1 ctr	PLCbeta3 conf
C=C(C)c1ccccc1NC(=O)CCN1C(=O)c2ccccc2S1(=O)=O	1	9.6*	2	3	-8	-1	2
CC(C)CN1C(=O)C[C@@]2(C(=O)N(C)c3ccc(NC(=O)c4cc(F)ccc4F)cc32)C1c1ccccc1 (stereo not given in full)	3	1	-5	x	x	x	x
O=C(c1cccs1)N1CC[C@H]2[C@H](CCCN2Cc2ccc(F)cc2)C1	0	0	0	x	x	x	x
CC1(C(=O)NS(=O)(=O)c2ccc(F)cc2F)CCN1C(=O)c1cccc(F)c1 (stereo not given)	9	12*	6	-11	8	-7	0
O=C(NCc1ccc2c(c1)OCO2)Nc1ccc(Cl)cc1	-5	-3	-2	-2	18	x	x
COc1ccc(CN2CCN(c3ccccn3)CC2)c(OC)c1	3	10*	0	-1	-1	-8	0
CCCCCCCC(=O)Nc1ccc(S(=O)(=O)Nc2nccs2)cc1	0	26*	-43	-8	-3	-5	-5
COc1ccc(C(CCN(Cc2ccc(OC)c(OC)c2)C(C)=O)C(C)C)cc1 (stereo not given)	-6	11*	3	10	7	1	1
O=C(NC(=S)Nc1ccc(S(=O)(=O)Nc2nccs2)cc1)c1ccc(F)c(F)c1	10	14*	-27	1	15	-5	-10
CC(=O)c1sc(Nc2cccc3ccccc23)nc1C	-61	-36	5	4	14	x	x
Cc1ccccc1-c1noc(CCC(=O)NCCc2ccccc2)n1	1	10*	-15	-2	9	-4	-2
Cc1cc(Cl)c(S(=O)(=O)N2CCCC2)cc1OCC(=O)NC1CCCCC1	12*	7	-7	4	5	1	-2
Cn1c(=O)cc(C(=O)N/N=C/c2ccc(F)cc2)[nH]c1=O	-6	9.6*	7	4	6	-5	-8
O=C(CSc1ccccc1)N(c1ccc(Br)cc1)c1nccs1	6	14*	-8	3	-3	-1	-1
O=C(NCc1ccccc1)c1ccc(C(=O)NCc2ccccc2)cc1	1	5	-2	-12	1	x	x
CC(C)OC(=O)CSc1nc2c(c(C3CC=CCC3)c1C#N)CCC2 (stereo not given)	4	9.6*	-3	-5	0	-7	-6

From PubChem
